This is a sample that favours compounds with a hit; in the whole collection about 9.4% have one here.
SKKanGAS inh – S. pyogenes SKKanGAS growth inhibitors in kanamycin, primary screen, streptokinase expression inhibitor project, SKKanGAS strain, BacTiter-Glo luminescence. 6 h. inhibition, % at 7.5 µM. 300,000 compounds, 1.3% hits. AID 1662, 2009;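 active means mean replicate score, as percent of positive control median, at least 50; inconclusive means mean below 50 but one replicate at or above 50; inactive means mean and every replicate below 50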;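 further: strain carries kanamycin resistance gene driven by streptokinase promoter and grows in 40 µg/ml kanamycin; loss of luminescence reflects streptokinase promoter inhibition or plain growth inhibition; 0% = median of DMSO wells and 100% = positive control at its reference dose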
L major viab – Leishmania major promastigote growth inhibition, primary screen; 200,000 compounds, 9% hits; Leishmania major promastigotes, resazurin fluorescence viability; AID 1063, 2008; inhibition, % at 10 µM; in the data active means inhibition above about 50%;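 further: promastigotes grown with compound for 44 hours at 28 °C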
Mdm2-MdmX inh – inhibitors of human Mdm2-MdmX association, primary screen, cell-based, luminescence, split luciferase, SaOS-2, uHTS; 330,000 compounds, 3% hits; SaOS-2 split-luciferase Mdm2/MdmX complementation; inhibition, % at 8 µM; AID 485346, 2010;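 active means inhibition of at least 50% at 8 µM in the primary screen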
Beta cell apopt – inhibitors of cytokine-induced beta cell apoptosis, primary screen, luminescence | INS-1E cytokine-induced death, ATP luminescence, 48 h; percent of positive-control rescue, neutral wells zero | protection from apoptosis, % (concentration not given with the values) | 300,000 compounds, 0.8% hits | AID 435005, 2010;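 active means Every replicate reaches about 75%, or at least half do and their mean reaches it too, limit read from the data; inconclusive means At least half of replicates reach the limit but their mean does not; inactive means Under half of replicates reach the limit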;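 further: 0% = cytokine-treated negative control wells and 100% = positive control rescue; higher means more ATP so stronger rescue from cytokine killing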
CSC inhib – cancer stem cell viability inhibitors, primary screen, luminescence; cancer stem cell-like cells viability; inhibition, % at 7.5 µM; 300,000 compounds, 1.1% hits; AID 2717, 2010; in the data active means inhibition above about 75%; inconclusive means no clear call, values can overlap the other calls; tested in HMLE shEcad cells
T cruzi inh – inhibitors of intracellular T. cruzi growth, primary screen, luminescence, NIH3T3 host cells; T. cruzi beta-gal in NIH3T3, 90 h; inhibition, % (test concentration not listed); 300,000 compounds, 1.4% hits; AID 1885, 2009;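 active means mean inhibition across valid replicates above about 55%, limit read from the data; inconclusive means mean below that limit but half or more replicates reach it; inactive means mean below it, under half of replicates reach it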;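 further: signal also drops with host cell toxicity which is not excluded here; 0% = plate median of DMSO wells and 100% = zero luminescence signal; higher percent means less beta-gal luminescence so fewer parasites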
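System: Mouse NIH/3T3 fibroblasts infected with β-gal-expressing T. cruzi Tulahuen C4 | Quantity: NIH/3T3 cells, 5,000 per well | Reagent: 5000 reporter trypomastigotes per well | Dosing: Compound pinned at 50 nL/well, DMSO | Schedule: 3 h host attachment, then at least 90 h co-culture | Detection: GalScreen luminescence, 60 min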
Mdm2 MdmX conf – Mdm2-MdmX complex disruptors, retested hits, confirmation, luminescence, single concentration; AID 489028, 2010; inhibition, % at 8 µM; Mdm2-MdmX binding, luminescent assay; 10,000 compounds, 55% hits; shares compounds with Mdm2-MdmX inh; in the data active means inhibition above about 40%
FLuc counter – full-length luciferase signal inhibition, confirmation, counter-screen for Mdm2/MdmX interaction inhibitor project, cell-based, single concentration, SaOS-2; shares compounds with Mdm2-MdmX inh; SaOS-2 full-length luciferase counterscreen, luminescence; inhibition, % at 8 µM; 6,200 compounds, 77% hits; AID 504607, 2011;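 active means mean inhibition at 8 µM reaching about 37%, which flags the compound as non-specific, limit read from the data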;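 further: p53-null SaOS-2 cells with luciferase driven by a doxycycline-inducible promoter; compound on cells about two nights before reading with doxycycline added after day one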
The depositor's hits bear a star; ? = inconclusive; nt = no result given.

SMILES	SKKanGAS inh	L major viab	Mdm2-MdmX inh	Beta cell apopt	CSC inhib	T cruzi inh	Mdm2 MdmX conf	FLuc counter
c1ccc(Nc2nc(N3CCCC3)nc(N3CCOCC3)n2)cc1	-1.7	nt	19.6	-2.7	-1.9	27.0	nt	nt
O=C(CSCc1nc2ccccc2[nH]1)Nc1ccc2ccccc2c1	-1.7	13.4	0.9	-3.9	-5.0	5.9	nt	nt
Cc1noc(NS(=O)(=O)c2ccc(NC(=O)C(F)(F)C(F)(F)C(F)(F)F)cc2)c1C	3.0	nt	8.3	nt	8.1	nt	nt	nt
COc1ccc(C(=O)CN2C(=O)NC3(CCc4ccccc43)C2=O)cc1 (stereo not given)	0.6	nt	-3.4	-0.1	-9.3	4.5	nt	nt
Cc1ccc(C)c(-c2nnc(NC(=O)C3=COCCO3)o2)c1	-3.1	nt	34.5	1.1	4.1	-16.1	nt	nt
CC(C)CCNC(=O)c1cn(CC(C)C)c(=O)c2c1c1ccccc1n2C	1.5	nt	-10.2	-13.2	5.6	19.6	nt	nt
Cc1ccc(C(=O)N/N=C/c2ccc(-c3cccc(C(F)(F)F)c3)o2)cn1	-5.4	nt	58.2*	16.1	44.0	2.6	53.0*	49.6*
CCc1cc(C(=O)N2CCc3c([nH]c4ccccc34)C2c2ccc(OC)cc2F)no1 (stereo not given)	23.6	37.7	83.3*	12.0	-24.7	5.5	85.0*	34.5
COc1cccc(C2C3=C(N=c4s/c(=C\c5ccccc5O)c(=O)n42)c2ccccc2CC3)c1OC (stereo not given)	-3.9	13.1	95.4*	7.1	-10.3	-9.0	50.0*	52.9*
CCOC(=O)N1CCN(C2=C(NS(=O)(=O)c3ccc(C)cc3)C(=O)c3ccccc3C2=O)CC1	-10.1	nt	12.7	-5.0	-8.1	-9.7	nt	nt
O=C(NCc1ccccc1)c1cccc2c1C(=O)c1ccc(/C=C/c3ccccc3)cc1S2(=O)=O	nt	nt	76.6*	30.8	nt	nt	20.7	nt
CCCCN(Cc1ccco1)C(=O)c1cc2c(=O)[nH]c3ccc(C)cc3c2s1	8.1	43.8	84.0*	22.2	17.3	35.6	36.6	23.8
Clc1cccc(Cl)c1/C=C/c1ccn[nH]1	20.5	nt	32.8	9.2	59.2	-72.3	nt	nt
Fc1ccc(NC(=S)Nc2ccc(F)c(Cl)c2)cc1Cl	64.2*	97.1*	64.5*	37.4	1.6	35.3	28.4	nt
O=C(/C=C/c1cccc(Cl)c1)c1ccc([N+](=O)[O-])o1	62.6*	nt	100.3*	134.8*	?	52.2	99.8*	51.4*
CC(=O)c1ccc(Nc2nc(=O)c3cccnc3s2)cc1	-2.3	-4.7	5.3	-7.2	-1.8	-10.5	nt	nt
O=C(CCN1C(=O)/C(=C/c2ccc(F)cc2)SC1=S)NCCc1ccc(O)cc1	-8.6	nt	87.5*	-19.9	52.7	-10.0	65.7*	41.6*
C/C(=N\NC(=O)c1nnn(-c2nonc2N)c1-c1ccccc1)c1ccccc1O	28.6	nt	81.6*	89.7*	nt	60.9*	83.8*	51.2*
CC1CCN(S(=O)(=O)c2ccc3c(c2)N(CC(=O)N(C)Cc2ccco2)C(=O)CO3)CC1	9.5	nt	-8.4	-2.0	12.4	7.2	nt	nt
CC(=O)N/C(=C/c1ccc2c(c1)OCO2)C(=O)NCCO	-5.5	-5.4	16.2	3.7	-4.3	-16.8	nt	nt
CCOC(=O)c1c(C)nn(-c2ccc(NC(=O)CSCC(=O)O)cc2)c1C	6.5	nt	-28.4	-4.9	-7.5	-3.2	nt	nt
O=C(Cn1c(CCCO)nc2ccccc21)Nc1ccccc1-c1ccccc1	-1.0	nt	-20.5	-3.2	-19.2	0.6	nt	nt
COc1ccc(Cl)cc1NC(=O)CC(=O)Nc1cc(Cl)ccc1OC	19.1	nt	65.8*	9.8	-17.2	37.3	17.0	nt
O=c1cc(O)c2sc(Nc3ccc(F)cc3)nc2[nH]1	7.3	-4.3	65.7*	nt	10.4	-17.5	47.5*	42.5*

Assay outcomes deposited in PubChem BioAssay by several laboratories.
